In ChEMBL document CHEMBL4138068, “Aryl-alkyl-lysines: small molecular membrane-active antiplasmodial agents” (Medchemcomm, 2017):

Columns and labels:
Plasmodium falciparum [1] = assay: Antimalarial activity against Plasmodium falciparum 3D7 cultured in human O+ erythrocytes assessed as reduction in parasite growth incubated for 48 hrs by SYBR green I based fluorescence assay; assay type: functional, organism-based; conditions: 3D7, 48 h
Summary of the method: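 Sorbitol-synchronized ring-stage cultures (2% haematocrit, 1% parasitaemia) were exposed to serial dilutions in complete RPMI, top concentration 10 µM, for 48 h. Chloroquine served as positive control and no compound as negative control. Lysis buffer with SYBR Green I (Tris pH 7.5, EDTA, saponin, Triton X-100) was added for 1 h in the dark at 37°C. Fluorescence was read at ex 485/em 530 nm, and IC50 came from sigmoidal curves, checked against Giemsa smears.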

[2] = Selectivity index, ratio of HC50 for haemolytic activity in human erythrocytes to IC50 for antimalarial activity against Plasmodium falciparum 3D7 cultured in human O+ erythrocytes; assay type: toxicity, cell-based; conditions: read-out: Selectivity Index
[3] = Haemolytic activity in human erythrocytes assessed as induction of hemolysis incubated for 1 hr; assay type: cell-based, Erythrocyte
Summary of the method: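 Human erythrocytes from fresh heparinized blood were suspended at 5 vol% in PBS (pH 7.4), mixed 3:1 with serially diluted compound, and incubated 1 h at 37°C. Controls were no compound and 1 vol% Triton X-100. After centrifugation, supernatant A540 gave % haemolysis relative to the Triton control. HC50 is the mean ± SEM of at least two independent experiments, each run in triplicate.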

Mus musculus [4] = assay: Toxicity in Balb/c mouse assessed as effect on AST level level at 20 mg/kg, iv; assay type: organism-based; conditions: in vivo
Mus musculus [5] = assay: Toxicity in Balb/c mouse assessed as effect on urea nitrogen level level at 20 mg/kg, iv; assay type: organism-based; conditions: in vivo
Mus musculus [6] = assay: Toxicity in Plasmodium berghei ANKA infected in Swiss-Harlan mouse model of cerebral malaria assessed as induction of prolonged malaise at 30 mg/kg, ip for 4 days dosed 2 hrs post infection and measured 5 days post infection by Giemsa staining based Peter's 4 day test; assay type: organism-based; conditions: in vivo, 120 h
Plasmodium falciparum [7] = assay: Antimalarial activity against […] Plasmodium falciparum RKL9 cultured in human O+ erythrocytes assessed as reduction in parasite growth incubated for 48 hrs by SYBR green I based fluorescence assay; assay type: functional, organism-based; conditions: RKL9, 48 h
Summary of the method: (§1)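 Sorbitol-synchronized ring-stage cultures (2% haematocrit, 1% parasitaemia) exposed for 48 h to serial dilutions in complete RPMI, top concentration 10µM. CQ was the positive control and drug-free wells the negative control. Growth was read by SYBR Green I lysis buffer, 1 h at 37°C in the dark, fluorescence ex 485/em 530 nm. IC50 came from sigmoidal curve fits, checked by Giemsa smears.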

Plasmodium berghei [8] = assay: (§2) Antimalarial activity against Plasmodium berghei ANKA infected in Swiss-Harlan mouse model of cerebral malaria assessed as reduction in parasitemia at 20 mg/kg, ip for 4 days dosed 2 hrs post infection and measured 5 days post infection by Giemsa staining based Peter's 4 day test; assay type: functional; set-up: scale not given: the % may be the effect or the level left
Summary of the method: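 Female Swiss mice (6-8 weeks) were infected IP with 10⁷ P. berghei ANKA-parasitized RBCs. Two hours later, groups (n=4) received 20 mg/kg IP or PBS control, repeated every 24 h for four days. Parasitemia was read on day 5 from Giemsa-stained tail-blood smears, and survival was followed until death.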

Mus musculus [9] = assay: Toxicity in Balb/c mouse assessed as effect on blood electrochemical balance by measuring chloride level at 20 mg/kg, iv; assay type: organism-based; conditions: in vivo
Mus musculus [10] = assay: Toxicity in Plasmodium berghei ANKA infected in Swiss-Harlan mouse model of cerebral malaria assessed as induction of mouse death at 30 mg/kg, ip for 4 days dosed 2 hrs post infection and measured 5 days post infection by Giemsa staining based Peter's 4 day test; assay type: organism-based; conditions: in vivo, 120 h
Mus musculus [11] = assay: Toxicity in Balb/c mouse assessed as effect on blood electrochemical balance by measuring potassium level at 20 mg/kg, iv; assay type: organism-based; conditions: in vivo
Plasmodium berghei [12] = assay: as §2, with “time duration for complete mouse mortality” for “reduction in parasitemia”, “test (reference value: =<7 days)” for “test”; assay type: functional
Summary of the method: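 Female Swiss mice, 6-8 weeks old, infected IP with 10⁷ P. berghei ANKA parasitized RBCs. Starting 2 h post-infection, 20 mg/kg IP (PBS vehicle; PBS-only controls) every 24 h for four days, n=4. Day-5 parasitemia read from Giemsa-stained tail-blood smears; survival followed until death.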

Mus musculus [13] = assay: Toxicity in Balb/c mouse assessed as effect on blood electrochemical balance by measuring sodium level at 20 mg/kg, iv; assay type: organism-based; conditions: in vivo
Plasmodium falciparum [14] = assay: Antimalarial activity against […] Plasmodium falciparum MRC2 cultured in human O+ erythrocytes assessed as reduction in parasite growth incubated for 48 hrs by SYBR green I based fluorescence assay; assay type: functional, organism-based; conditions: MRC2, 48 h; summary of the method: as §1
Mus musculus [15] = assay: Toxicity in Balb/c mouse assessed as effect on creatinine level level at 17.5 mg/kg, iv; conditions: in vivo
[16] = Toxicity in Balb/c mouse at 5.5 to 175 mg/kg, iv for 14 days; assay type: organism-based; conditions: in vivo
Summary of the method: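 Female Balb/c mice, 6-8 weeks old, dosed intravenously in PBS at 175, 55, 17.5 and 5.5 mg/kg. Adverse effects were observed directly for 4 h and mortality for 14 days. LD50 was calculated from survival with the Spearman-Karber equation.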

Mus musculus [17] = assay: Toxicity in Balb/c mouse assessed as effect on ALT level level at 20 mg/kg, iv; assay type: organism-based; conditions: in vivo

| SMILES | IC50 (Plasmodium falciparum [1]) | selectivity ratio [2] | HC50 at 1 h [3] | Activity (Mus musculus [4]) | Activity (Mus musculus [5]) | Activity (Mus musculus [6]) | IC50 (Plasmodium falciparum [7]) | Activity (Plasmodium berghei [8]) | Activity (Mus musculus [9]) | Activity (Mus musculus [10]) | Activity (Mus musculus [11]) | Time (Plasmodium berghei [12]) | Activity (Mus musculus [13]) | IC50 (Plasmodium falciparum [14]) | Activity (Mus musculus [15]) | LD50 at 336 h [16] | Activity (Mus musculus [17]) |
| --- | --- | --- | --- | --- | --- | --- | --- | --- | --- | --- | --- | --- | --- | --- | --- | --- | --- |
| CCCCCCCCN(Cc1cccc2ccccc12)C(=O)C(CCCCNC(=O)OC(C)(C)C)NC(=O)OC(C)(C)C (stereo not given) | 3 µM | 32 | 96 µM | – | – | – | – | – | – | – | – | – | – | – | – | – | – |
| CCCCCCN(Cc1cccc2ccccc12)C(=O)C(CCCCNC(=O)OC(C)(C)C)NC(=O)OC(C)(C)C.O=C(O)C(F)(F)F.O=C(O)C(F)(F)F (stereo not given) | 1 µM | 850 | 850 µM | Non-Toxic | Non-Toxic | Toxic | 1.4 µM | 60% | Non-Toxic | Toxic | Non-Toxic | 12 days | Non-Toxic | 5 µM | Non-Toxic | 98 mg/kg | Non-Toxic |
| CCCCCCN(Cc1ccccc1)C(=O)C(CCCCNC(=O)OC(C)(C)C)NC(=O)OC(C)(C)C (stereo not given) | > 5 µM | – | > 1000 µM | – | – | – | – | – | – | – | – | – | – | – | – | – | – |
| CCCCCCCCN(Cc1ccccc1)C(=O)C(CCCCNC(=O)OC(C)(C)C)NC(=O)OC(C)(C)C (stereo not given) | 4 µM | 141 | 564 µM | – | – | – | – | – | – | – | – | – | – | – | – | – | – |
